Results published in ChEMBL document CHEMBL5058577, “EUbOPEN Chemogenomics Library 2 (Multiplex)” (2022).

Tested on: Fibroblast
Assay: Multiplex assay against human fibroblast
Assay type: toxicity, cell-based
Method in brief: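 Tubulin, mitochondrial-mass and membrane-permeability phenotypes are per cents of healthy-nucleus cells. Cells were gated by CellPathfinder machine learning into Hoechst high-intensity objects or normal cells, normal cells into healthy, pyknosed or fragmented nuclei, and pyknosed cells into mitotic or apoptotic. Before that, live cells stained at seeding with Hoechst33342, BioTracker Green Microtubule Cytoskeleton Dye, MitoTracker Red and Annexin V Alexa Fluor 680 were imaged on a CQ1 microscope at 37°C and 5% CO2 after compound addition.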

[1] = 12 h, 1 µM, compound concentration 1 uM, replicate 1
[2] = 12 h, 1 µM, compound concentration 1 uM, replicate 2
[3] = 12 h, 10 µM, compound concentration 10 uM, replicate 1
[4] = 12 h, 10 µM, compound concentration 10 uM, replicate 2
[5] = 24 h, 1 µM, compound concentration 1 uM, replicate 1
[6] = 24 h, 1 µM, compound concentration 1 uM, replicate 2
[7] = 24 h, 10 µM, compound concentration 10 uM, replicate 1
[8] = 24 h, 10 µM, compound concentration 10 uM, replicate 2
[9] = 48 h, 1 µM, compound concentration 1 uM, replicate 1
[10] = 48 h, 1 µM, compound concentration 1 uM, replicate 2
[11] = 48 h, 10 µM, compound concentration 10 uM, replicate 1
[12] = 48 h, 10 µM, compound concentration 10 uM, replicate 2

CN(C)C(=O)Cn1cc(-c2ccc(-c3cncc4ccccc34)cc2)cn1
Population Apoptotic (%) [1]: 47%
Population Fragmented Nuclei (%) [1]: 10%
Population Healthy Nuclei (%) [1]: 72%
Population Hoechst High Intensity Objects (%) [1]: 0%
Population Membrane Permeable-Phenotype (%) [1]: 0%
Population Mitochondria Different-Phenotype (%) [1]: 5%
Population Mitotic Cells (%) [1]: 52%
Population Normal (%) [1]: 100%
Population Pyknosed Nuclei (%) [1]: 16%
Population Tubulin-Different-Phenotype (%) [1]: 31%
Total Cell Count [1]: 139
Population Apoptotic (%) [2]: 32%
Population Fragmented Nuclei (%) [2]: 33%
Population Healthy Nuclei (%) [2]: 46%
Population Hoechst High Intensity Objects (%) [2]: 5%
Population Membrane Permeable-Phenotype (%) [2]: 5%
Population Mitochondria Different-Phenotype (%) [2]: 2%
Population Mitotic Cells (%) [2]: 67%
Population Normal (%) [2]: 94%
Population Pyknosed Nuclei (%) [2]: 20%
Population Tubulin-Different-Phenotype (%) [2]: 54%
Total Cell Count [2]: 161
Population Apoptotic (%) [3]: 33%
Population Fragmented Nuclei (%) [3]: 13%
Population Healthy Nuclei (%) [3]: 69%
Population Hoechst High Intensity Objects (%) [3]: 4%
Population Membrane Permeable-Phenotype (%) [3]: 1%
Population Mitochondria Different-Phenotype (%) [3]: 12%
Population Mitotic Cells (%) [3]: 66%
Population Normal (%) [3]: 95%
Population Pyknosed Nuclei (%) [3]: 16%
Population Tubulin-Different-Phenotype (%) [3]: 52%
Total Cell Count [3]: 113
Population Fragmented Nuclei (%) [4]: 40%
Population Healthy Nuclei (%) [4]: 42%
Population Hoechst High Intensity Objects (%) [4]: 9%
Population Membrane Permeable-Phenotype (%) [4]: 18%
Population Mitochondria Different-Phenotype (%) [4]: 5%
Population Normal (%) [4]: 90%
Population Tubulin-Different-Phenotype (%) [4]: 81%
Total Cell Count [4]: 98
Population Apoptotic (%) [5]: 47%
Population Fragmented Nuclei (%) [5]: 12%
Population Healthy Nuclei (%) [5]: 73%
Population Hoechst High Intensity Objects (%) [5]: 5%
Population Membrane Permeable-Phenotype (%) [5]: 0%
Population Mitochondria Different-Phenotype (%) [5]: 3%
Population Mitotic Cells (%) [5]: 52%
Population Normal (%) [5]: 94%
Population Pyknosed Nuclei (%) [5]: 14%
Population Tubulin-Different-Phenotype (%) [5]: 37%
Total Cell Count [5]: 137
Population Apoptotic (%) [6]: 48%
Population Fragmented Nuclei (%) [6]: 40%
Population Healthy Nuclei (%) [6]: 38%
Population Membrane Permeable-Phenotype (%) [6]: 7%
Population Mitochondria Different-Phenotype (%) [6]: 5%
Population Mitotic Cells (%) [6]: 51%
Population Pyknosed Nuclei (%) [6]: 20%
Population Tubulin-Different-Phenotype (%) [6]: 61%
Total Cell Count [6]: 156
Population Apoptotic (%) [7]: 50%
Population Fragmented Nuclei (%) [7]: 20%
Population Healthy Nuclei (%) [7]: 62%
Population Hoechst High Intensity Objects (%) [7]: 8%
Population Membrane Permeable-Phenotype (%) [7]: 0%
Population Mitochondria Different-Phenotype (%) [7]: 12%
Population Mitotic Cells (%) [7]: 50%
Population Normal (%) [7]: 91%
Population Pyknosed Nuclei (%) [7]: 17%
Population Tubulin-Different-Phenotype (%) [7]: 59%
Total Cell Count [7]: 113
Population Apoptotic (%) [8]: 41%
Population Fragmented Nuclei (%) [8]: 41%
Population Healthy Nuclei (%) [8]: 43%
Population Hoechst High Intensity Objects (%) [8]: 5%
Population Membrane Permeable-Phenotype (%) [8]: 11%
Population Mitochondria Different-Phenotype (%) [8]: 8%
Population Mitotic Cells (%) [8]: 58%
Population Normal (%) [8]: 94%
Population Pyknosed Nuclei (%) [8]: 15%
Population Tubulin-Different-Phenotype (%) [8]: 85%
Total Cell Count [8]: 85
Population Apoptotic (%) [9]: 76%
Population Fragmented Nuclei (%) [9]: 21%
Population Healthy Nuclei (%) [9]: 65%
Population Hoechst High Intensity Objects (%) [9]: 6%
Population Membrane Permeable-Phenotype (%) [9]: 3%
Population Mitochondria Different-Phenotype (%) [9]: 8%
Population Mitotic Cells (%) [9]: 23%
Population Normal (%) [9]: 93%
Population Pyknosed Nuclei (%) [9]: 12%
Population Tubulin-Different-Phenotype (%) [9]: 57%
Total Cell Count [9]: 144
Population Apoptotic (%) [10]: 44%
Population Fragmented Nuclei (%) [10]: 36%
Population Healthy Nuclei (%) [10]: 40%
Population Hoechst High Intensity Objects (%) [10]: 7%
Population Membrane Permeable-Phenotype (%) [10]: 5%
Population Mitochondria Different-Phenotype (%) [10]: 7%
Population Mitotic Cells (%) [10]: 55%
Population Normal (%) [10]: 92%
Population Pyknosed Nuclei (%) [10]: 22%
Population Tubulin-Different-Phenotype (%) [10]: 77%
Total Cell Count [10]: 141
Population Apoptotic (%) [11]: 72%
Population Fragmented Nuclei (%) [11]: 24%
Population Healthy Nuclei (%) [11]: 54%
Population Hoechst High Intensity Objects (%) [11]: 9%
Population Membrane Permeable-Phenotype (%) [11]: 0%
Population Mitochondria Different-Phenotype (%) [11]: 20%
Population Mitotic Cells (%) [11]: 27%
Population Normal (%) [11]: 90%
Population Pyknosed Nuclei (%) [11]: 20%
Population Tubulin-Different-Phenotype (%) [11]: 55%
Total Cell Count [11]: 117
Population Apoptotic (%) [12]: 12%
Population Fragmented Nuclei (%) [12]: 47%
Population Healthy Nuclei (%) [12]: 44%
Population Hoechst High Intensity Objects (%) [12]: 0%
Population Membrane Permeable-Phenotype (%) [12]: 8%
Population Mitochondria Different-Phenotype (%) [12]: 13%
Population Mitotic Cells (%) [12]: 87%
Population Normal (%) [12]: 99%
Population Pyknosed Nuclei (%) [12]: 7%
Population Tubulin-Different-Phenotype (%) [12]: 73%
Total Cell Count [12]: 102
